Assays:
[1] = biological target: ALK tyrosine kinase receptor (Homo sapiens) (UniProt Q9UM73); assay: Inhibition of wild-type human partial length ALK (I1088 to E1409 residues) expressed in HEK293 cells assessed as residual activity at 1000 nM after 30 mins by Kinomescan method relative to control; format: cell-based
[2] = biological target: Tyrosine-protein kinase Blk (Homo sapiens) (UniProt P51451); assay: Inhibition of wild-type human partial length BLK (G211 to L503 residues) expressed in Escherichia coli BL21 assessed as residual activity at 1000 nM after 30 mins by Kinomescan method relative to control
[3] = biological target: Calcium/calmodulin-dependent protein kinase type 1B (Homo sapiens) (UniProt Q6P2M8); assay: Inhibition of wild-type human partial length CAMK1B (W9 to A311 residues) expressed in HEK293 cells assessed as residual activity at 1000 nM after 30 mins by Kinomescan method relative to control; format: cell-based
[4] = biological target: Death-associated protein kinase 1 (Homo sapiens) (UniProt P53355); assay: Inhibition of wild-type human partial length DAPK1 (M1 to F296 residues) expressed in Escherichia coli BL21 assessed as residual activity at 1000 nM after 30 mins by Kinomescan method relative to control
[5] = biological target: Death-associated protein kinase 2 (Homo sapiens) (UniProt Q9UIK4); assay: Inhibition of wild-type human full length DAPK2 (M1 to S370 residues) expressed in Escherichia coli BL21 assessed as residual activity at 1000 nM after 30 mins by Kinomescan method relative to control
In short: (§1)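 Single-concentration screen at 1 µM across a 456-kinase KINOMEscan panel. The read-out is Percent Control for each kinase.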

[6] = system: Epidermal growth factor receptor (Homo sapiens), P00533 [L858R,T790M]; assay: Inhibition of human partial length EGFR L858R/T790M double mutant (R669 to V1011 residues) expressed in HEK293 cells assessed as residual activity at 1000 nM after 30 mins by Kinomescan method relative to control; format: cell-based
In short: (§2)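 KINOMEscan binding panel of 456 kinases, with the test compound at a single concentration of 1 µM. Read-out is Percent Control.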

[7] = biological target: Mitogen-activated protein kinase 7 (Homo sapiens) (UniProt Q13164); assay: Inhibition of wild-type human partial length ERK5 (M1 to A409 residues) expressed in Escherichia coli BL21 assessed as residual activity at 1000 nM after 30 mins by Kinomescan method relative to control
[8] = system: eIF-2-alpha kinase GCN2 (Homo sapiens), Q9P2K8 [S808G]; assay: Inhibition of wild-type human partial length GCN2 kinase domain 2 (R585 to T1018 residues) S808G mutant expressed in Escherichia coli BL21 assessed as residual activity at 1000 nM after 30 mins by Kinomescan method relative to control
[9] = biological target: Homeodomain-interacting protein kinase 3 (Homo sapiens) (UniProt Q9H422); assay: Inhibition of wild-type human partial length HIPK3 (M153 to N562 residues) expressed in HEK293 cells assessed as residual activity at 1000 nM after 30 mins by Kinomescan method relative to control; format: cell-based
[10] = biological target: Tyrosine-protein kinase JAK2 (Homo sapiens) (UniProt O60674); assay: Inhibition of wild-type human partial length JAK2 JH1 catalytic domain (A829 to G1132 residues) expressed in HEK293 cells assessed as residual activity at 1000 nM after 30 mins by Kinomescan method relative to control; format: cell-based
[11] = biological target: Mitogen-activated protein kinase kinase kinase 15 (Homo sapiens) (UniProt Q6ZN16); assay: Inhibition of wild-type human partial length MAP3K15 (T625 to L932 residues) expressed in HEK293 cells assessed as residual activity at 1000 nM after 30 mins by Kinomescan method relative to control; format: cell-based
[12] = biological target: Mitogen-activated protein kinase kinase kinase kinase 3 (Homo sapiens) (UniProt Q8IVH8); assay: Inhibition of wild-type human partial length MAP4K3 (M1 to D301 residues) expressed in Escherichia coli BL21 assessed as residual activity at 1000 nM after 30 mins by Kinomescan method relative to control
[13] = biological target: PDGFRA (platelet-derived growth factor receptor alpha) (Homo sapiens, UniProt P16234); assay: Inhibition of wild-type human partial length PDGFRA (V575 to D1002 residues) expressed in HEK293 cells assessed as residual activity at 1000 nM after 30 mins by Kinomescan method relative to control; format: cell-based; details: read-out: Activity
[14] = biological target: Cyclin-dependent kinase 14 (Homo sapiens) (UniProt O94921); assay: Inhibition of wild-type human full length PFTK1 (M1 to H451 residues) expressed in Escherichia coli BL21 assessed as residual activity at 1000 nM after 30 mins by Kinomescan method relative to control; in short: as §1
[15] = system: Phosphatidylinositol 4,5-bisphosphate 3-kinase catalytic subunit alpha isoform (Homo sapiens), P42336 [E542K]; assay: Inhibition of human partial length PIK3CA E542K mutant (R108 to N1068 residues) expressed in HEK293 cells assessed as residual activity at 1000 nM after 30 mins by Kinomescan method relative to control; format: cell-based; in short: as §2
[16] = biological target: cAMP-dependent protein kinase catalytic subunit alpha (Homo sapiens) (UniProt P17612); assay: Inhibition of wild-type human partial length PKAC-alpha (G10 to F351 residues) expressed in Escherichia coli BL21 assessed as residual activity at 1000 nM after 30 mins by Kinomescan method relative to control
[17] = biological target: Serine/threonine-protein kinase PLK4 (Homo sapiens) (UniProt O00444); assay: Inhibition of wild-type human partial length PLK4 (M1 to S273 residues) expressed in HEK293 cells assessed as residual activity at 1000 nM after 30 mins by Kinomescan method relative to control; format: cell-based
[18] = biological target: Ribosomal protein S6 kinase alpha-1 (Homo sapiens) (UniProt Q15418); assay: Inhibition of wild-type human partial length N-terminal RSK1 Kinase domain 1 (M1 to E388 residues) expressed in Escherichia coli BL21 assessed as residual activity at 1000 nM after 30 mins by Kinomescan method relative to control
[19] = biological target: SRSF protein kinase 3 (Homo sapiens) (UniProt Q9UPE1); assay: Inhibition of wild-type human partial length SRPK3 (P41 to P567 residues) expressed in Escherichia coli BL21 assessed as residual activity at 1000 nM after 30 mins by Kinomescan method relative to control
[20] = biological target: High affinity nerve growth factor receptor (Homo sapiens) (UniProt P04629); assay: Inhibition of wild-type human partial length TRKA (G475 to G790 residues) expressed in HEK293 cells assessed as residual activity at 1000 nM after 30 mins by Kinomescan method relative to control; format: cell-based
[21] = biological target: Phosphatidylinositol 3-kinase catalytic subunit type 3 (Homo sapiens) (UniProt Q8NEB9); assay: Inhibition of wild-type human partial length VPS34 (S282 to H879 residues) expressed in HEK293 cells assessed as residual activity at 1000 nM after 30 mins by Kinomescan method relative to control; format: cell-based
[22] = biological target: Serine/threonine-protein kinase VRK2 (Homo sapiens) (UniProt Q86Y07); assay: Inhibition of wild-type human partial length VRK2 (M1 to T336 residues) expressed in HEK293 cells assessed as residual activity at 1000 nM after 30 mins by Kinomescan method relative to control; format: cell-based
Sequence of Serine/threonine-protein kinase VRK2 (Homo sapiens) (Q86Y07 whole entry, the tested form may be a part): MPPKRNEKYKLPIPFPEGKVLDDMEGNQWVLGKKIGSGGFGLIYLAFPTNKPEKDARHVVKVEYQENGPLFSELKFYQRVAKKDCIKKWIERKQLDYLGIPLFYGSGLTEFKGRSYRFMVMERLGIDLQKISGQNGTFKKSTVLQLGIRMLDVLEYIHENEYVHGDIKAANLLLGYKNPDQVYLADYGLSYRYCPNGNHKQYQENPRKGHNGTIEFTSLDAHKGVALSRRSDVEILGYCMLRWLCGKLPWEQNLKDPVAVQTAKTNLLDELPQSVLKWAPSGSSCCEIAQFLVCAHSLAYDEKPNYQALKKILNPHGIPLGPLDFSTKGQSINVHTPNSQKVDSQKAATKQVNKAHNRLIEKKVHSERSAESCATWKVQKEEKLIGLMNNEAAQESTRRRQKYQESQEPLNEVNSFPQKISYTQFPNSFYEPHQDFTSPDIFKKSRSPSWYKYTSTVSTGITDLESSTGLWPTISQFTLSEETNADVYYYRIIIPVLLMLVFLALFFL

Sequence of PDGFRA (platelet-derived growth factor receptor alpha) (P16234 whole entry, the tested form may be a part): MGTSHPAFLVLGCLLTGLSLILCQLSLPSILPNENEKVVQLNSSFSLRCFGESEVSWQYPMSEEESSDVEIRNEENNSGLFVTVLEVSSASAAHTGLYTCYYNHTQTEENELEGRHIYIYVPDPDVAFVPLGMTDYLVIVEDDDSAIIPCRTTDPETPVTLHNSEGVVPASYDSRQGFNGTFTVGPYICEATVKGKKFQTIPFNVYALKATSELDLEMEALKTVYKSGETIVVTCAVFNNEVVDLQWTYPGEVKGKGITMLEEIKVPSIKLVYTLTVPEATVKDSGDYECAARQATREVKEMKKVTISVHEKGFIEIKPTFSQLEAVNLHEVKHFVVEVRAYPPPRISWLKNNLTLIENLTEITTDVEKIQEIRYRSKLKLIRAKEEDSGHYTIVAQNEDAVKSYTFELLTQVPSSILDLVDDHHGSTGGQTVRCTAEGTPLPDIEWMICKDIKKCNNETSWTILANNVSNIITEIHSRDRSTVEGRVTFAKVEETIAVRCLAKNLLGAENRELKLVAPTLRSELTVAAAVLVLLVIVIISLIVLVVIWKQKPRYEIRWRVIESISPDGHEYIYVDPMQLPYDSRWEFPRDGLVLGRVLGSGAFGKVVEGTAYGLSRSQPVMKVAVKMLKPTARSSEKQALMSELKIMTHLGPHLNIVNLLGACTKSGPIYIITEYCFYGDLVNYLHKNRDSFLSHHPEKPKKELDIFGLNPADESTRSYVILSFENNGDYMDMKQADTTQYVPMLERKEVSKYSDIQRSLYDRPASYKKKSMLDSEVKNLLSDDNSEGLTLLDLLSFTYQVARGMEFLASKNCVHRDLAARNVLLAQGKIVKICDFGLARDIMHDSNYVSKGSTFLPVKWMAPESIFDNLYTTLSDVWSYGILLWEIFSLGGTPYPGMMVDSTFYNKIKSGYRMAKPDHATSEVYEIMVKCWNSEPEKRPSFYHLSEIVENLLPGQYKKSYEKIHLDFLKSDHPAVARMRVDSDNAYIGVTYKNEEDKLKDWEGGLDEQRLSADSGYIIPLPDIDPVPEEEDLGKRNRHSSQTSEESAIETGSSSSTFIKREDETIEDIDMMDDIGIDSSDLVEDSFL
Sequence of ALK tyrosine kinase receptor (Homo sapiens) (Q9UM73 19-1620 limits assumed): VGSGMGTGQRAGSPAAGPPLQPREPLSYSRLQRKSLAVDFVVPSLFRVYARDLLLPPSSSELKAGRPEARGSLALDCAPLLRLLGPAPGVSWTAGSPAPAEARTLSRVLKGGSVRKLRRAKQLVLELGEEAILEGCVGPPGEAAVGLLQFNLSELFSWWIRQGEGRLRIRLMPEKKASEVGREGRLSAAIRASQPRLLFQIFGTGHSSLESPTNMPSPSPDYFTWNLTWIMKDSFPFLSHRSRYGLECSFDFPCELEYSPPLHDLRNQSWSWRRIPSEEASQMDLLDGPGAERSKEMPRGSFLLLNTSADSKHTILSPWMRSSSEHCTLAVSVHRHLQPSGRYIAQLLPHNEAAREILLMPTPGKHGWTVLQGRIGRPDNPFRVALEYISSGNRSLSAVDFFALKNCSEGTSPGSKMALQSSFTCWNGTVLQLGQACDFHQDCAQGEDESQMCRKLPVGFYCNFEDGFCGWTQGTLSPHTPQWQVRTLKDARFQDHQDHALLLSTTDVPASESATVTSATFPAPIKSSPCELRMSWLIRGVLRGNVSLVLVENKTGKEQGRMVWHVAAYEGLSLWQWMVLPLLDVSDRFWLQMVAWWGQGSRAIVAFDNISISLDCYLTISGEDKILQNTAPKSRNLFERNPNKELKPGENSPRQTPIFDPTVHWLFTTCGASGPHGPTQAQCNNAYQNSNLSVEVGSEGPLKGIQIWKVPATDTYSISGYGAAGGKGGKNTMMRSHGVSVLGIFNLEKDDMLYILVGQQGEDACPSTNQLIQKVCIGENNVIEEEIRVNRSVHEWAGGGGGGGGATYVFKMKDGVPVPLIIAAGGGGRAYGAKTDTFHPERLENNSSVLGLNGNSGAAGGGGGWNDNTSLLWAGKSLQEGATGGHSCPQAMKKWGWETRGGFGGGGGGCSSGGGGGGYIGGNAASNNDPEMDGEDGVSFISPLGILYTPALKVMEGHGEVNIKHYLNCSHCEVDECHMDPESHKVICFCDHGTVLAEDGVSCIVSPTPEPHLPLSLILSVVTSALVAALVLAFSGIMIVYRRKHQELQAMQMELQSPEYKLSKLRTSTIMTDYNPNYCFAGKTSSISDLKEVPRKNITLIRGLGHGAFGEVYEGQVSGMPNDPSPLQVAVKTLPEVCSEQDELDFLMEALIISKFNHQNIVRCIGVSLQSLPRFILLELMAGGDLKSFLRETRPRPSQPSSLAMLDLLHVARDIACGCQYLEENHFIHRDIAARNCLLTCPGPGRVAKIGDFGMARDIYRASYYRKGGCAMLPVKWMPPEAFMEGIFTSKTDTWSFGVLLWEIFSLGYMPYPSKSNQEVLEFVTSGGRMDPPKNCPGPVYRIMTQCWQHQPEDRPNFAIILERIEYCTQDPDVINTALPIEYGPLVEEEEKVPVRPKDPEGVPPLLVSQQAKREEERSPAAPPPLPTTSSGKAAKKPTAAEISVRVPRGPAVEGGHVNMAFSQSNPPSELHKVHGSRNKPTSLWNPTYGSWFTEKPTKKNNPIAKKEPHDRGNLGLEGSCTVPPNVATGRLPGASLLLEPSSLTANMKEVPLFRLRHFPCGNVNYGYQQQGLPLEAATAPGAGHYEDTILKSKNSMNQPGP
Sequence of Phosphatidylinositol 3-kinase catalytic subunit type 3 (Homo sapiens) (Q8NEB9 whole entry, the tested form may be a part): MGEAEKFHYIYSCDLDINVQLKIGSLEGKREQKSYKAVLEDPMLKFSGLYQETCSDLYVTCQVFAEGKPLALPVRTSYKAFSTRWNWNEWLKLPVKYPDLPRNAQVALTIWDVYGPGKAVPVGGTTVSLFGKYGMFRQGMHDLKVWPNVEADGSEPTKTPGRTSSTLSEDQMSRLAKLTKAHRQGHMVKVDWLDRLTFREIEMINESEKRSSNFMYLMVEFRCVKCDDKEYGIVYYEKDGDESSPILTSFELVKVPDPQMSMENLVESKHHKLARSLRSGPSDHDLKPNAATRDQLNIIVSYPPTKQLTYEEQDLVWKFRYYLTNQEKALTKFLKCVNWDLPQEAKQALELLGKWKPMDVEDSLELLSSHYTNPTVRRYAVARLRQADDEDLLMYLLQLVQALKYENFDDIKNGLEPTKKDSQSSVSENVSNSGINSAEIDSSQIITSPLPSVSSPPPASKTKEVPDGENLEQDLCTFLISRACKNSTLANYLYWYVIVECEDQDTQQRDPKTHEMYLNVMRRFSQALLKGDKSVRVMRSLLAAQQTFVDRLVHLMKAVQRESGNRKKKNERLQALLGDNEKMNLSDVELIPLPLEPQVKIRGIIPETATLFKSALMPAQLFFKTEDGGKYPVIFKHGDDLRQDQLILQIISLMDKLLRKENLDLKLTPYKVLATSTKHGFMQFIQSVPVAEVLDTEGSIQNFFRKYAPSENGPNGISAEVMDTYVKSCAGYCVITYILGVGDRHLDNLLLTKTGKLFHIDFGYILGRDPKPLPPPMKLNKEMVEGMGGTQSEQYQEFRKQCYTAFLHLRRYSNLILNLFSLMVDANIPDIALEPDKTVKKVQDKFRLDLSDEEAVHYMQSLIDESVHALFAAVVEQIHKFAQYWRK
Sequence of SRSF protein kinase 3 (Homo sapiens) (Q9UPE1 whole entry, the tested form may be a part): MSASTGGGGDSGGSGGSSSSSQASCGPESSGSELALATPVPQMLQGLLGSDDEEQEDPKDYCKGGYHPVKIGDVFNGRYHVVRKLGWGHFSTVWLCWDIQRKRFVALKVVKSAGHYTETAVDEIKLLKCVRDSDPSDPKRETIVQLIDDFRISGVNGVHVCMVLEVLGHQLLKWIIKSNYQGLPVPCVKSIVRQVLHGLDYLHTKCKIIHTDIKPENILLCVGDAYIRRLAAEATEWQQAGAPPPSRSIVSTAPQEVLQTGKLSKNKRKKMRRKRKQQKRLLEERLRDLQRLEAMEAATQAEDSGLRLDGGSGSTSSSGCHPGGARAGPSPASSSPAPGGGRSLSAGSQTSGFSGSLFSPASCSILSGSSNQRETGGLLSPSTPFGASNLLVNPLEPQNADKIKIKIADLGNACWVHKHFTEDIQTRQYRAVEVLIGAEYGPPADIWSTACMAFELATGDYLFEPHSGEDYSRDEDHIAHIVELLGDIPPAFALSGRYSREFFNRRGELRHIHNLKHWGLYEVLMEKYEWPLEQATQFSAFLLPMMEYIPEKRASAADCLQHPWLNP
Sequence of Death-associated protein kinase 2 (Homo sapiens) (Q9UIK4 whole entry, looked up, the tested form may be a part): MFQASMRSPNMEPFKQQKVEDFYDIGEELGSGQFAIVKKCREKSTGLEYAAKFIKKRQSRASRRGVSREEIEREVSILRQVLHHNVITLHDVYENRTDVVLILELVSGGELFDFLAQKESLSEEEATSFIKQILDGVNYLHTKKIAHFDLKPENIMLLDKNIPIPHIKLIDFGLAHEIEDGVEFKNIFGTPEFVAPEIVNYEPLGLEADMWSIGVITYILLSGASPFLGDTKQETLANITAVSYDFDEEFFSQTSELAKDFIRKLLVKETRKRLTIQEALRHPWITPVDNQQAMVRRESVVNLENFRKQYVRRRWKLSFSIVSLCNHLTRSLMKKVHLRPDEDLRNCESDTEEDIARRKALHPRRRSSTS

Work on COc1cc(OC)c(Cl)c(N2Cc3cnc(Nc4ccc(F)cc4)nc3N(C3CCN(C(=O)/C=C/CN(C)C)CC3)C2=O)c1Cl yielded an Activity [1] of 100%, an Activity [2] of 0.6% and an Activity [3] of 100%. For the same compound, the Activity [4] was 100%, the Activity [5] was 100% and the Activity [6] was 94%. It also gave an Activity [7] of 49%, an Activity [8] of 46% and an Activity [9] of 100%. For the same compound, the Activity [10] was 100%, the Activity [11] was 100% and the Activity [12] was 88%. It also gave an activity at 0.5 h, 1 µM [13] of 62%, an Activity [14] of 92% and an Activity [15] of 86%. For the same compound, the Activity [16] was 100%, the Activity [17] was 100% and the Activity [18] was 78%. For the same compound, the Activity [19] was 86%, the Activity [20] was 38% and the Activity [21] was 100%. The Activity [22] was 100%.
